# Assay outcomes as filed in PubChem BioAssay.
# A selection: hits, their analogues and other compounds. The true share with any hit is near 4.1%.
# KCNK9 block = inhibitors of human KCNK9 two-pore domain potassium channel; HEK293 KCNK9, FluxOR thallium flux fluorescence; stronger effect = lower value; B-score at 10 µM; actives 1.2% (n = 310,000); AID 488922;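 active means ratio B-score over 3 SD below the library mean, with starting fluorescence within 5 SD of its mean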;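 further: negative B-score means less thallium flux so channel inhibition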
# Cl transport mod = KCC2 (human) Cl- transport modulation; Q9H2X9; KCC2 cells, thallium flux FluoZin-2 fluorescence; AID 1456; B-score of Tl+ flux slope (higher = more flux/activation; lower = inhibition) at 10 µM; actives 2.2% (n = 190,000);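 active means thallium flux slope and its plate-corrected score both differing from the plate sample mean at a set confidence after two filtering rounds, in either direction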;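 further: slope of fluorescence scaled to starting intensity during 10 to 20 s after thallium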
# KCNK3 inh = human KCNK3 channel inhibition, primary screen | actives 0.84% (n = 340,000) | O14649 | B-score at 10 µM | CHO-KCNK3 thallium flux, FluxOR fluorescence; stronger effect = lower value;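 active means B-score under library mean minus 4 SD, starting fluorescence ratio at most library mean plus 5 SD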;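 further: more negative B-score means stronger inhibition of thallium flux through KCNK3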
# Target sequence (O14649 whole entry, looked up): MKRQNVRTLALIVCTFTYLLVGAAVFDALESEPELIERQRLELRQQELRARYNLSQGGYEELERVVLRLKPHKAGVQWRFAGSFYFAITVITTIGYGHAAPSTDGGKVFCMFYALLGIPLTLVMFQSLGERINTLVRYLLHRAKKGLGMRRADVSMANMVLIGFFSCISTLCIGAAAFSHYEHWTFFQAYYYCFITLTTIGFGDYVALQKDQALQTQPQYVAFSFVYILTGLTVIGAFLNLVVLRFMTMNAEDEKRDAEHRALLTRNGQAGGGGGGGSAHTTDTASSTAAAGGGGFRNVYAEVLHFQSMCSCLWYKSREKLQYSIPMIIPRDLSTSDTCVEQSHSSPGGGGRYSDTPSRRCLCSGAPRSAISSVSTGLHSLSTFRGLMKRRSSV
# KCNQ1 pot = potentiators or activators of human KCNQ1 potassium channel; actives 0.35% (n = 310,000); CHO-K1 KCNQ1, thallium flux FluxOR fluorescence; stronger effect = higher value; AID 2648; B-score at 10 µM;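 active means fluorescence ratio B-score, a plate-corrected score, at least three library SD, with initial intensity B-score within 5 SD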
#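 Assay system: CHO-K1 cells stably expressing KCNQ1; Medium: assay buffer with matched DMSO; Also added: K+/Tl+ depolarizing stimulus; Dosing: single dose; Timing: dye 90 min, compound 20 min, room temperature; Measured by: kinetic FluxOR thallium fluorescence, 10-s 1-Hz baseline, 110-s post-stimulus read; Read-out: peak-minus-minimum fluorescence over initial fluorescence, negative-control normalized, B-scored.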
# hERG protect = hERG (human) protection from proarrhythmic block | CHO-hERG, FluxOR thallium flux, dofetilide IC70 present | Q12809 | actives 0.51% (n = 310,000) | AID 1511 | activation (rescue from dofetilide block), less the hit threshold, % at 10 µM;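 active means activation above the mean of controls blocked by dofetilide plus 5 SD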;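 further: thallium influx through hERG after potassium depolarization seen as dye fluorescence rise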
# KCNQ1 inh = human KCNQ1 channel inhibition | CHO-K1 KCNQ1, FluxOR thallium flux fluorescence; stronger effect = higher value | B-score at 10 µM | AID 2642 | P51787 | actives 1.3% (n = 310,000);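 active means compounds whose thallium flux B-score, printed positive for inhibition, exceeds three library SD while starting fluorescence stays within three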;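 further: channel opened by potassium depolarization with thallium stimulus after 20 min compound exposure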
# Starred values were filed as active, the others as inactive; i = inactive; . = no result given.
SMILES,KCNK9 block,Cl transport mod,KCNK3 inh,KCNQ1 pot,hERG protect,KCNQ1 inh
CCC(=O)N1N=C(c2cccs2)CC1c1ccc(C)cc1 (stereo not given),i,.,i,i,5.1*,i
CC1(C)Cc2ccccc2-c2nc(NN)[nH]c(=O)c21,i,.,i,i,-9,i
Cc1cccc([C@@H]2[C@@H]3C(=O)N(Cc4ccccc4)C(=O)[C@@H]3[C@]3(Cc4ccccc4)C(=O)N(c4ccc(C(F)(F)F)cc4)C(=O)N23)c1,i,.,i,i,-3,i
Cc1ccc(-c2cn(-c3ccccc3)c(SCC(=O)NC3CCS(=O)(=O)C3)n2)cc1C (stereo not given),i,12*,i,i,-2,i
COCC(=O)N1CCCC(C(=O)c2ccc3c4c(cccc24)CC3)C1 (stereo not given),i,-1.6,i,i,-8,i
CCC1SC2=NC(C)=C(C(=O)OC)C(c3ccc(C)cc3)N2C1=O (stereo not given),i,0.07,i,i,-4,i
Cc1ccccc1N1CC(C(=O)Nc2ccncc2)CC1=O (stereo not given),i,.,i,i,-5,i
COc1ccc2[nH]cc(CCNC(=O)CC[C@H]3O[C@@H](n4cc(C)c(=O)[nH]c4=O)C[C@@H]3O)c2c1,.,.,i,.,.,.
CCN(C(=O)Cc1c(C(=O)O)n(C)c2ccccc12)c1cccc(C)c1,i,.,i,i,-3,i
N/C(=N\O)c1ccc(NC(=O)c2cccs2)cc1,i,0.71,i,i,46*,i
CCNc1ccc(C(=O)N/N=C/c2c(C)nn(-c3ccccc3)c2N2CCCC2)cc1[N+](=O)[O-],i,-2,i,i,-7,6*
COc1ccc(NC(=O)C(c2ccc(Cl)cc2)C(C)C)cn1 (stereo not given),i,.,i,i,-11,i
C=C(C)Cn1c(C)cc(C)c(S(=O)(=O)c2ccc(C)cc2)c1=O,-7.2*,-1.4,i,i,-6,i
CC(=O)c1ccc(NC(=S)NCCc2cccc(Cl)c2)cc1,i,-0.61,i,i,-10,i
S=C(NCc1ccccc1)NCc1ccccc1Cl,i,.,i,i,-3,i
Cc1nc(N2CCC(C)CC2)c2c(C)c(C(=O)Nc3ccccc3C(F)(F)F)sc2n1,-7.4*,-0.96,i,i,-14,i
O=C(Nc1nc(-c2ccccc2)cs1)C1COc2ccccc2O1 (stereo not given),i,0.17,i,i,-7,i
c1cc2c(cc1Nc1nc(-c3ccc4c(c3)OCO4)cs1)OCCO2,i,0.58,i,i,-13,i
O=S1c2ccccc2Sc2ccccc21,.,.,i,.,.,.
CC(=O)Nc1ccccc1C(=O)C(=O)Nc1ccccc1,i,0.19,i,i,0,i
O=C(NC(=S)Nc1ccc(N2CCOCC2)c(Cl)c1)c1cncc(Br)c1,i,11*,i,i,0,i
CC(C)(C)c1cc(N/C=C\c2nnnn2-c2ccc(Br)cc2)no1,i,-0.14,i,i,7.3*,i
O=C(Nc1ccc(Cl)cc1)P(=O)(O)c1ccccc1,.,.,i,.,.,.
COc1ccc(S(=O)(=O)Nc2cc3c(C(C)=O)c(C)oc3c3ccccc23)cc1,-7.3*,.,i,i,-11,i
O=C(O)c1cccc2cccc(-c3c4ccc(=O)c(O)c-4oc4c(O)c(O)ccc34)c12,.,.,i,.,.,.
SMILES,KCNK9 block,Cl transport mod,KCNK3 inh,KCNQ1 pot,hERG protect,KCNQ1 inh
COc1cc2c(cc1OC)C1=CC(=O)C(=O)N1C(C)(C)C2,i,1,i,i,-11,12*
Cc1ccc(C(=O)CC(=O)COc2ccc(Cl)cc2)cc1,i,21*,i,17*,-11,i
O=S(=O)(Nc1cccc(-n2cnnn2)c1)c1cccc(Cl)c1,i,.,i,8*,-9,i
O=C(NC(=S)Nc1ccc(Cl)cn1)c1cccs1,i,21*,i,8*,0,i
CCN(C(=O)COC(=O)c1cc(Cl)ccc1OC)c1c(N)n(Cc2ccccc2)c(=O)[nH]c1=O,.,.,i,.,.,.
Cc1cc(C(C)(C)C)cc(C)c1C[n+]1ccc2ccccc2c1,i,.,i,i,-15,7*
O=C(C1CC1)N1CCc2sccc2C1c1ccc(Cl)cc1 (stereo not given),i,-2.2,i,i,-3,6*
CC(C)=CCC/C(C)=C/COc1c2occc2cc2ccc(=O)oc12,.,.,-9.8*,.,.,.
O=C(N/N=C/c1ccccc1C(=O)O)c1ccccc1Br,i,0.41,i,i,4.9*,i
CCCn1c2ccccc2c2cnn(CC(=O)NCCCN3CCN(c4ccccc4)CC3)c(=O)c21,i,.,i,i,-15,i
CN(C(=O)CS(=O)(=O)c1cn(CC(=O)N2CCCC2)c2ccccc12)c1ccccc1,i,.,i,i,-13,i
COc1ccc(OC)c(-c2c3c([nH]c(=S)c2C#N)CCCC3)c1,i,2.9,i,i,-11,i
Cc1ccc(-c2ccc(/C=C(\C#N)C(N)=S)n2C)cc1,i,-0.007,i,i,-14,6*
Oc1c(Cl)cc(Cl)cc1Sc1cc(Cl)cc(Cl)c1O,i,37*,.,105*,43*,i
CC(C)Oc1cccc(C(=O)NC(=S)Nc2ccccc2)c1,i,46*,i,i,-2,i
CN1C[C@H](C(=O)N[C@]2(C)O[C@@]3(O)[C@@H]4CCCN4C(=O)[C@H](Cc4ccccc4)N3C2=O)CC2c3cccc4[nH]cc(c34)C[C@H]21 (stereo not given in full),.,.,i,.,.,.
CCN(CC)C(=O)CSc1nnc(-c2ccccn2)n1-c1ccccc1OC,i,0.036,i,i,-16,i
CN1CCN(C2=Cc3ccccc3Sc3cc(F)ccc32)CC1,i,0.35,i,i,-23,i
CCN(CC)S(=O)(=O)c1ccc(C(=O)/C=C/c2ccc(-c3ccc([N+](=O)[O-])cc3)o2)cc1,i,-1.2,-9.3*,i,-14,i
CC1(c2ccccc2)CC(C)(C)N2C(=O)/C(=C3\SC(=S)NC3=O)c3cccc1c32 (stereo not given),i,20*,i,81*,-6,i
Cc1ccc(S(=O)(=O)N2CCN(c3ncnc4sccc34)CC2)cc1C,.,.,i,.,.,.
CC(NC(=O)c1ccncc1)C(C)(C)C (stereo not given),i,.,i,41*,3,i
NC(=O)c1cccc(N=Cc2cc(Cl)cc(Cl)c2O)c1,i,-0.66,i,10*,6.5*,i
COc1ccc(CC(=O)Nc2nc(-c3cccnc3)cs2)cc1,i,0.2,i,i,-5,i
CCOc1ccc(NC(=O)C(C)NC(=O)c2ccccc2Cl)cc1S(=O)(=O)N1CCCC1 (stereo not given),.,.,i,.,.,.
